ChEMBL document CHEMBL1124840 (J Med Chem, 1990)
Calls of active or inactive are those of the source. The rule behind the calls is not given here. Positions of bridges follow the written chain, without caps; N, C: chain ends. Non-standard residues stand in square brackets, D forms with d. Residues, ends and D or L forms follow the SMILES beside them. Pen = CC(C)(S)[C@H](N)C(=O)O; hCys = N[C@@H](CCS)C(=O)O; Sar = CNCC(=O)O

Legend:
[1] = target: T1, Angiotensin II receptor (AT-1) type-1 (Rattus norvegicus, UniProt P29089+P25095); experiment: Concentration required to 50% inhibition in specific binding of [125- I]A-II to Angiotensin II receptor in rat uterine membrane; assay type: cell membranes
T1 sequence (P29089 whole entry): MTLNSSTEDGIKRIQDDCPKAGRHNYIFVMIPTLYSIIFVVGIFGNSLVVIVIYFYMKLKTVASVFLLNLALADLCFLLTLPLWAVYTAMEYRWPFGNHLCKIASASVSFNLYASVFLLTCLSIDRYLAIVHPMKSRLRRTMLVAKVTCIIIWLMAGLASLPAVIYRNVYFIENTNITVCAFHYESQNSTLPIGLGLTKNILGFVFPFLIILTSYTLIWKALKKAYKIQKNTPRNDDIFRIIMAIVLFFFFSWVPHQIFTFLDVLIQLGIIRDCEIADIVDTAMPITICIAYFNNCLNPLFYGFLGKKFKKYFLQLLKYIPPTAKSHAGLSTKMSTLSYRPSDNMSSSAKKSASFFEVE
T1 sequence (P25095 whole entry): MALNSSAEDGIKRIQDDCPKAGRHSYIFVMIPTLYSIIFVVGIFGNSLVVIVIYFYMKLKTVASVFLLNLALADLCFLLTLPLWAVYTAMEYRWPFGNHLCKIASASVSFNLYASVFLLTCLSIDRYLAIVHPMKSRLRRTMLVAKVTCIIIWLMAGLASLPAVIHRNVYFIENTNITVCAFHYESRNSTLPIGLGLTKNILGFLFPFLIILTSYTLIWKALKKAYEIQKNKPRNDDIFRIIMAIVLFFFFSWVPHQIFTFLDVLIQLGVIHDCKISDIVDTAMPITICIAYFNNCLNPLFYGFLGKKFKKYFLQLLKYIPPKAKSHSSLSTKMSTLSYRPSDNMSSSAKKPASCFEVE
Outline: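 Rat uterine membranes were homogenized in ice-cold Dulbecco's PBS with 5 mM EDTA, spun at 1500g then 100000g, and resuspended in 2 mM EGTA/50 mM Tris-HCl pH 7.5. Nonspecific binding was defined with 10 µM AII. IC50 came from nonlinear least-squares fits, triplicate means.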

Oryctolagus cuniculus [2] = organism: Oryctolagus cuniculus; experiment: Contractile activity in rabbit aortic rings relative to angiotensin II.; assay type: functional, Aorta
Outline: (§1)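 Aortic rings were taken from male New Zealand white rabbits (2–2.5 kg) and tested at analogue concentrations up to 10 µM. Potency is relative to the AII concentration/response curve run at the same time on a paired ring from the same aorta.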

Oryctolagus cuniculus [3] = organism: Oryctolagus cuniculus; experiment: Contractile activity in rabbit aortic rings.; assay type: functional, Aorta
Outline: (§2)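 Aortic rings were taken from male New Zealand white rabbits (2–2.5 kg) and tested at analogue concentrations up to 10 µM. pD2 was calculated from the analogue's concentration/response curve.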

Oryctolagus cuniculus [4] = organism: Oryctolagus cuniculus; experiment: No contractile activity was observed up to 10 uM concentration in rabbit aortic rings relative to angiotensin II; NA = no activity; assay type: functional; details: Aorta; outline: as §1
Oryctolagus cuniculus [5] = organism: Oryctolagus cuniculus; experiment: No contractile activity was observed up to 10 uM concentration in rabbit aortic rings; NA = no activity; assay type: functional; details: Aorta; outline: as §2
[6] = target: Type-1 angiotensin II receptor (Oryctolagus cuniculus) (UniProt P34976); experiment: pA2 value for Angiotensin II receptor
Chain of Type-1 angiotensin II receptor (Oryctolagus cuniculus) (P34976 whole entry, looked up): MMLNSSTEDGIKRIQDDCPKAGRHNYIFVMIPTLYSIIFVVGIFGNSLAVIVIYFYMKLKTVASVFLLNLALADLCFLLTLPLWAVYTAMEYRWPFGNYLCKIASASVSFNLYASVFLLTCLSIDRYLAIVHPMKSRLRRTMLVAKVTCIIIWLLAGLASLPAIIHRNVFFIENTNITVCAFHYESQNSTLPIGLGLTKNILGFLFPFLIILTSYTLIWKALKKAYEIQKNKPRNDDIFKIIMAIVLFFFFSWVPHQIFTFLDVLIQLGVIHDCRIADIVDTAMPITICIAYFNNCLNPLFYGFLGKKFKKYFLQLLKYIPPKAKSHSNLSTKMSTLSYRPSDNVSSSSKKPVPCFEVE

| Compound | IC50 [1] [nM] | Relative potency (Oryctolagus cuniculus [2]) | pD2 (Oryctolagus cuniculus [3]) | Relative potency (Oryctolagus cuniculus [4]) | pD2 (Oryctolagus cuniculus [5]) | Kb [6] [nM] |
| --- | --- | --- | --- | --- | --- | --- |
| NC(N)=NCCC[C@H](NC(=O)[C@@H](N)CC(=O)O)C(=O)N[C@H]1CCSSCC[C@@H](C(=O)N[C@@H](Cc2c[nH]cn2)C(=O)N2CCC[C@H]2C(=O)N[C@@H](Cc2ccccc2)C(=O)O)NC(=O)[C@H](Cc2ccc(O)cc2)NC1=O (H-DR[hCys]Y[hCys]HPF-OH; disulfide 3-5) | 2.1 | 0.49 | 8.48 | – | – | – |
| CC1(C)SSC[C@@H](C(=O)N[C@@H](Cc2c[nH]cn2)C(=O)N2CCC[C@H]2C(=O)N[C@@H](Cc2ccccc2)C(=O)O)NC(=O)[C@H](Cc2ccc(O)cc2)NC(=O)[C@H]1NC(=O)[C@H](CCCN=C(N)N)NC(=O)[C@@H](N)CC(=O)O (H-DR[Pen]YCHPF-OH; disulfide 3-5) | 58 | 0.0001 | 5 | – | – | – |
| CC[C@H](C)[C@H](NC(=O)[C@H](Cc1ccc(O)cc1)NC(=O)[C@@H](NC(=O)[C@H](CCCNC(=N)N)NC(=O)[C@@H](N)CC(=O)O)C(C)C)C(=O)N[C@@H](Cc1cnc[nH]1)C(=O)N1CCC[C@H]1C(=O)N[C@@H](Cc1ccccc1)C(=O)O [ANGIOTENSIN II] | – | – | 8.81 | – | – | – |
| NC(N)=NCCC[C@H](NC(=O)[C@@H](N)CC(=O)O)C(=O)N[C@H]1CSSC[C@H](C(=O)N[C@@H](Cc2c[nH]cn2)C(=O)N2CCC[C@H]2C(=O)N[C@@H](Cc2ccccc2)C(=O)O)NC(=O)[C@H](Cc2ccc(O)cc2)NC1=O | 10000 | – | – | inactive | inactive | – |
| CC(=O)NCSC[C@H](NC(=O)[C@H](CCCN=C(N)N)NC(=O)[C@@H](N)CC(=O)O)C(=O)N[C@@H](Cc1ccc(O)cc1)C(=O)N[C@@H](CSCNC(C)=O)C(=O)N[C@@H](Cc1c[nH]cn1)C(=O)N1CCC[C@H]1C(=O)N[C@@H](Cc1ccccc1)C(=O)O | 10000 | <0.0001 | <5 | – | – | – |
| CC1(C)SSC[C@H](NC(=O)[C@H](CCCN=C(N)N)NC(=O)[C@@H](N)CC(=O)O)C(=O)N[C@@H](Cc2ccc(O)cc2)C(=O)N[C@@H]1C(=O)N[C@@H](Cc1c[nH]cn1)C(=O)N1CCC[C@H]1C(=O)N[C@@H](Cc1ccccc1)C(=O)O (H-DRCY[Pen]HPF-OH; disulfide 3-5) | 1.3 | 0.001 | 5.8 | – | – | – |
| NC(N)=NCCC[C@H](NC(=O)[C@@H](N)CC(=O)O)C(=O)N[C@H]1CSSC[C@@H](C(=O)N[C@@H](Cc2c[nH]cn2)C(=O)N2CCC[C@H]2C(=O)N[C@@H](Cc2ccccc2)C(=O)O)NC(=O)[C@H](Cc2ccc(O)cc2)NC1=O | 43 | <0.0001 | <5 | – | – | – |
| H-DRCYIHPF-OH | 15 | 0.092 | 7.68 | – | – | – |
| CC(=O)NCSC[C@H](NC(=O)[C@H](Cc1ccc(O)cc1)NC(=O)[C@@H](CSCNC(C)=O)NC(=O)[C@H](CCCN=C(N)N)NC(=O)[C@@H](N)CC(=O)O)C(=O)N[C@@H](Cc1c[nH]cn1)C(=O)N1CCC[C@H]1C(=O)N[C@@H](Cc1ccccc1)C(=O)O | > 10000 | – | – | inactive | inactive | – |
| NC(N)=NCCC[C@H](NC(=O)[C@@H](N)CC(=O)O)C(=O)N[C@@H]1CSSC[C@@H](C(=O)N[C@@H](Cc2c[nH]cn2)C(=O)N2CCC[C@H]2C(=O)N[C@@H](Cc2ccccc2)C(=O)O)NC(=O)[C@H](Cc2ccc(O)cc2)NC1=O | – | – | – | inactive | inactive | – |
| CC(=O)NCSC[C@H](NC(=O)[C@H](CCCN=C(N)N)NC(=O)[C@@H](N)CC(=O)O)C(=O)N[C@@H](Cc1ccc(O)cc1)C(=O)N[C@H](CSCNC(C)=O)C(=O)N[C@@H](Cc1c[nH]cn1)C(=O)N1CCC[C@H]1C(=O)N[C@@H](Cc1ccccc1)C(=O)O | 10000 | – | – | inactive | inactive | – |
| NC(N)=NCCC[C@H](NC(=O)[C@@H](N)CC(=O)O)C(=O)N[C@H]1CSSCC[C@@H](C(=O)N[C@@H](Cc2c[nH]cn2)C(=O)N2CCC[C@H]2C(=O)N[C@@H](Cc2ccccc2)C(=O)O)NC(=O)[C@H](Cc2ccc(O)cc2)NC1=O (H-DRCY[hCys]HPF-OH; disulfide 3-5) | 13 | 0.012 | 6.98 | – | – | – |
| CC1(C)SSC(C)(C)[C@@H](C(=O)N[C@@H](Cc2c[nH]cn2)C(=O)N2CCC[C@H]2C(=O)N[C@@H](Cc2ccccc2)C(=O)O)NC(=O)[C@H](Cc2ccc(O)cc2)NC(=O)[C@H]1NC(=O)[C@H](CCCN=C(N)N)NC(=O)[C@@H](N)CC(=O)O (H-DR[Pen]Y[Pen]HPF-OH; disulfide 3-5) | 2.6 | 0.0001 | 5 | – | – | – |
| CC[C@H](C)[C@H](NC(=O)[C@@H]1CCCN1C(=O)[C@H](Cc1c[nH]cn1)NC(=O)[C@@H]1CCSSCC[C@H](NC(=O)[C@H](CCCN=C(N)N)NC(=O)CNC)C(=O)N[C@@H](Cc2ccc(O)cc2)C(=O)N1)C(=O)O (H-[Sar]R[hCys]Y[hCys]HPI-OH; disulfide 3-5) | 0.9 | – | – | inactive | inactive | 0.813 |
| NC(N)=NCCC[C@H](NC(=O)[C@@H](N)CC(=O)O)C(=O)N[C@H]1CCSSC[C@@H](C(=O)N[C@@H](Cc2c[nH]cn2)C(=O)N2CCC[C@H]2C(=O)N[C@@H](Cc2ccccc2)C(=O)O)NC(=O)[C@H](Cc2ccc(O)cc2)NC1=O (H-DR[hCys]YCHPF-OH; disulfide 3-5) | 10 | 0.001 | 5.91 | – | – | – |
| H-DRVYCHPF-OH | 20 | 0.031 | 7.21 | – | – | – |
